ChEMBL document CHEMBL1240461, “Regioselective synthesis and molecular modeling study of vasorelaxant active 7,9-dioxa-1,2-diaza-spiro[4.5]dec-2-ene-6,10-diones” (Eur J Med Chem, 2010)
pIC50: −log10 of the molar value.

These compounds were tested on Aorta (assay: Vasorelaxant activity in Wistar rat thoracic aortic ring assessed as inhibition of norepinephrine hydrochloride-induced contraction).
Assay type: functional, tissue-based
Procedure, shortened: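 Isolated thoracic aortic rings from male Wistar rats, stabilised at 2 g resting tension for 2 h. Controls used DMSO alone at matching concentrations. IC50 is the concentration giving 50% reduction of maximal norepinephrine contracture, from a best-fit line.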

Row | pIC50 | Compound
1 | 3.49 | CC1(C)OC(=O)C2(C(=O)O1)C(c1cccs1)C(c1ccccc1)=NN2c1cccc(Cl)c1 (stereo unspecified)
2 | 3.23 | CC1(C)OC(=O)C2(C(=O)O1)C(c1ccc(Cl)cc1)C(c1ccccc1)=NN2c1ccccc1 (stereo unspecified)
3 | 3.14 | Cc1ccc(C2C(c3ccccc3)=NN(c3cccc(Cl)c3)C23C(=O)OC(C)(C)OC3=O)o1 (stereo unspecified)
4 | 2.83 | CC1(C)OC(=O)C2(C(=O)O1)C(c1ccc(F)cc1)C(c1ccccc1)=NN2c1ccccc1 (stereo unspecified)
5 | 3.37 | CN(C)c1ccc(C2C(c3ccccc3)=NN(c3cccc(Cl)c3)C23C(=O)OC(C)(C)OC3=O)cc1 (stereo unspecified)
6 | 3.35 | CC1(C)OC(=O)C2(C(=O)O1)C(c1ccc(Cl)cc1)C(c1ccccc1)=NN2c1cccc(Cl)c1 (stereo unspecified)
7 | 3.19 | CC1(C)OC(=O)C2(C(=O)O1)C(c1ccc(F)cc1)C(c1ccccc1)=NN2c1cccc(Cl)c1 (stereo unspecified)
8 | 3.30 | COc1ccc(C2C(c3ccccc3)=NN(c3ccccc3)C23C(=O)OC(C)(C)OC3=O)cc1 (stereo unspecified)
9 | 3.23 | CC1(C)OC(=O)C2(C(=O)O1)C(c1cccs1)C(c1ccccc1)=NN2c1ccccc1 (stereo unspecified)
10 | 3.14 | Cc1ccc(C2C(c3ccccc3)=NN(c3ccccc3)C23C(=O)OC(C)(C)OC3=O)o1 (stereo unspecified)
11 | 3.49 | COc1ccc(C2C(c3ccccc3)=NN(c3cccc(Cl)c3)C23C(=O)OC(C)(C)OC3=O)cc1 (stereo unspecified)
